What was measured:
Cannabinoid receptor 1 [1] = biological target: T1, Cannabinoid receptor 1 (Homo sapiens, UniProt P21554); test: Displacement of [3H]SR141716A from human CB1 receptor expressed in CHO cells at 10 uM; assay type: cell-based
Outline: (§1)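 Radioligand competition on membranes from CHO cells stably transfected with human CB1 or CB2. Radioligands at 1 nM: [3H]-SR141716A for hCB1, [3H]-CP-55,940 for hCB2. Compound screened at 10 µM. 40 µg membrane protein; Tris-HCl pH 7.4 buffer with MgCl2, EDTA, 0.5% BSA; 1 h at 30 °C. Filtered on PEI-treated GF/B filters and counted. Nonspecific binding with 10 µM HU-210. Result given as % displacement.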

[2] = biological target: Cannabinoid receptor 2 (Homo sapiens) (UniProt P34972); test: Displacement of [3H]CP-55940 from human CB2 receptor expressed in CHO cells at 10 uM; assay type: cell-based; outline: as §1
Sequence of Cannabinoid receptor 2 (Homo sapiens) (P34972 whole entry): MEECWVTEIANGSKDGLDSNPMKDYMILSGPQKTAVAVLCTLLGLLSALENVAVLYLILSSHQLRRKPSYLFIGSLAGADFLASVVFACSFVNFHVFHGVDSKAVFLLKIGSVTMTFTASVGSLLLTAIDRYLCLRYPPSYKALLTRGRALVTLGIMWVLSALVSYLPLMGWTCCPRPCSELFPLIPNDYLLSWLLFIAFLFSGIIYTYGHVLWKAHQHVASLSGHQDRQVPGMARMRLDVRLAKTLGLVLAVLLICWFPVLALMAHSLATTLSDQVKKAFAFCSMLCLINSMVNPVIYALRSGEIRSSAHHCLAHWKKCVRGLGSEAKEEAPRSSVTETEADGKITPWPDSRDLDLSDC

[3] = biological target: T2, Fatty-acid amide hydrolase 1 (Rattus norvegicus) (UniProt P97612); test: Inhibition of FAAH in rat brain homogenates at 10 uM; assay type: tissue-based
T2 sequence (whole entry): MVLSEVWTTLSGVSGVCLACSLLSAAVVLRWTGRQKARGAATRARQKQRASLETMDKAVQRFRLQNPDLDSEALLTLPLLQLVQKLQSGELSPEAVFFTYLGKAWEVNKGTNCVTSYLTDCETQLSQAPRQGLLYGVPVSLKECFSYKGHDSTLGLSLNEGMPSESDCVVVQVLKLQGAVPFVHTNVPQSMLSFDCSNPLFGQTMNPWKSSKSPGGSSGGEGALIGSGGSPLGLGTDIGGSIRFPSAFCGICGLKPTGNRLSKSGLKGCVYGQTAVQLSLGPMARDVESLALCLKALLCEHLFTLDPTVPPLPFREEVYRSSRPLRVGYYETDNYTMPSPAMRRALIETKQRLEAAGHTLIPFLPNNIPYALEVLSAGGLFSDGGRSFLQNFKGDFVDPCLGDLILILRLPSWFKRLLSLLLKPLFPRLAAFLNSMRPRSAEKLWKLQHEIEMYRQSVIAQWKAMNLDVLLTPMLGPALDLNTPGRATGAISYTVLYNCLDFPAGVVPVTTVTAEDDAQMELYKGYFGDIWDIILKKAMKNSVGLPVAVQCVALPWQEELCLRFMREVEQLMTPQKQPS
Outline: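 FAAH activity in adult rat brain membranes, prepared by homogenization in HEPES pH 7.0 and repeated centrifugation at 36 000 g. Compound at 10 µM incubated with [3H]-anandamide (2 µM final) in Tris-HCl pH 7.6, EDTA, 0.1% BSA for 10 min at 37 °C. Stopped on ice with chloroform/methanol; radioactivity in the aqueous methanol phase counted. Blanks without homogenate.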

Cannabinoid receptor 1 [4] = biological target: T1, Cannabinoid receptor 1
[5] = biological target: Cannabinoid receptor 1 (Rattus norvegicus) (UniProt P20272); test: Potency at rat CB1 receptor in a [35S]GTPgammaS functional assay at 10 uM; settings: filed as antagonist
Sequence of Cannabinoid receptor 1 (Rattus norvegicus) (P20272 whole entry): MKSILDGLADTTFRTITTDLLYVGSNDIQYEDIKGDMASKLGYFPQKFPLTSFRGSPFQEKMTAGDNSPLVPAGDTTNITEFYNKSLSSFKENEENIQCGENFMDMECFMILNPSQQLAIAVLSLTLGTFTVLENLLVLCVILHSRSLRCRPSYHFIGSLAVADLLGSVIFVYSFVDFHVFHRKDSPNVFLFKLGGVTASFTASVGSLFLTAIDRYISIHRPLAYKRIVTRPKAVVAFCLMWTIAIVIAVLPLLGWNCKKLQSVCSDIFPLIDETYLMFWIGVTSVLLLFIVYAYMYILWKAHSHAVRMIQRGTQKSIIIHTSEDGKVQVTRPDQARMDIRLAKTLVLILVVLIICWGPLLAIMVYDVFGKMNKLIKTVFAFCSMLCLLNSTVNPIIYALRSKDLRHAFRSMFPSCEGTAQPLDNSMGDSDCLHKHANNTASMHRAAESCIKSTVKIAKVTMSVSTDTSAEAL
Outline: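 [35S]-GTPγS binding in rat cerebellum homogenate, 40 µg protein. Buffer: Tris-HCl pH 7.4 with 100 mM NaCl, 0.1% BSA and 20 µM GDP. Compound at 10 µM; 0.05 nM [35S]-GTPγS final; 1 h at 30 °C. Filtered on GF/B and counted. Nonspecific binding with 100 µM Gpp(NH)p. Mean ± SEM of at least three experiments in duplicate.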

Cannabinoid receptor 1 [6] = biological target: T1, Cannabinoid receptor 1; test: Potency at human CB1 receptor in a [35S]GTP-gamma-S functional assay
Cannabinoid receptor 1 [7] = biological target: Cannabinoid receptor 1 (Rattus norvegicus, UniProt P20272); test: Displacement of [3H]SR141716A from CB1 receptor in rat cerebellum; assay type: tissue-based
Sequence of Cannabinoid receptor 1 (Rattus norvegicus, UniProt P20272) (P20272 whole entry): as above
Outline: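 40 µg protein; Tris-HCl pH 7.4 buffer with 0.5% BSA; 1 h at 30 °C. Compound at varying concentrations; nonspecific binding with 10 µM HU-210. IC50 by nonlinear regression, converted to Ki by Cheng-Prusoff. Mean ± SEM of at least four experiments in duplicate.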

T1 sequence (P21554 whole entry): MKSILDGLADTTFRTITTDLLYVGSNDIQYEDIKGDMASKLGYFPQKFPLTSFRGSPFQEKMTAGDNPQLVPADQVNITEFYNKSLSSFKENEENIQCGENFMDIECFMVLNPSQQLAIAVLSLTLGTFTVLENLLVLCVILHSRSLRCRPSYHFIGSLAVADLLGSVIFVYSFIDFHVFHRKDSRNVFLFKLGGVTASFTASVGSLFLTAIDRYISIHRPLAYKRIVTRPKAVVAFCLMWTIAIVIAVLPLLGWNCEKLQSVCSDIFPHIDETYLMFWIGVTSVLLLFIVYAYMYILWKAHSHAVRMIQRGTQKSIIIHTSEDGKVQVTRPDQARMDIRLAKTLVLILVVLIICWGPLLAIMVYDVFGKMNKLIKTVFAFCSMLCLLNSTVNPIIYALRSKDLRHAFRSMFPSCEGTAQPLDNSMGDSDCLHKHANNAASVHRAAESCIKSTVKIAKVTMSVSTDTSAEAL

SMILES | Activity (Cannabinoid receptor 1 [1]) [%] | Activity [2] [%] | inhibition [3] [%] | Ki (Cannabinoid receptor 1 [4]) [nM] | Activity [5] | EC50 (Cannabinoid receptor 1 [6]) [nM] | Ki (Cannabinoid receptor 1 [7]) [nM]
CCCCCN1C(=O)C(c2ccccc2)N(c2ccccc2)C1=O (stereo not given) | 41.1 | < 10 |  |  |  |  | 
O=C1C(c2ccccc2)N(C2CCCCC2)C(=O)N1C1CCCCC1 (stereo not given) | 25 |  |  |  |  |  | 
O=C1C(c2ccc(Br)cc2)N(c2ccccc2)C(=S)N1c1ccccc1 (stereo not given) | 85.1 | < 10 | 19.1 | 6310 |  |  | 
O=C1C(c2ccccc2)N(c2ccc(Cl)c(Cl)c2)C(=S)N1c1ccc(Cl)c(Cl)c1 (stereo not given) | 78.7 | < 10 | 22.9 | 2000 |  |  | 
O=C(c1ccccc1)N1C(=O)C(c2ccccc2)N(c2ccccc2)C1=O (stereo not given) | < 10 | < 10 |  |  |  |  | 
Cc1ccc(N2C(=O)C(c3ccccc3)N(c3ccc(C)cc3)C2=S)cc1 (stereo not given) | 80.1 | < 20 | < 10 | 4970 |  |  | 
O=C1NC(=O)N(c2ccc(I)cc2)C1c1ccccc1 (stereo not given) | < 20 | < 10 |  |  |  |  | 
COc1ccc(N2C(=O)C(c3ccccc3)N(c3ccc(OC)cc3)C2=O)cc1 (stereo not given) | 57.8 | 31.4 | < 10 | 6460 |  |  | 
O=C1NC(=O)N(c2ccccc2)C1c1ccc(Br)cc1 (stereo not given) | < 15 | < 10 |  |  |  |  | 
O=C1C(c2ccc(Cl)cc2)N(c2ccccc2)C(=O)N1c1ccccc1 (stereo not given) | 60.2 | < 15 | 13.7 | 6660 |  |  | 
O=C1C(c2ccc(Cl)cc2)N(c2ccc(Cl)cc2)C(=O)N1c1ccc(Cl)cc1 (stereo not given) | 71.6 | 28.1 | < 10 | 1880 | Antagonist | 1110 | 2620
O=C1NC(=O)N(c2ccc(Br)cc2)C1c1ccc(Br)cc1 (stereo not given) | < 15 | < 10 |  |  |  |  | 
O=C1NC(=O)N(c2ccc(Cl)cc2)C1c1ccccc1 (stereo not given) | < 15 | < 10 |  |  |  |  | 
O=C1C(c2ccc(Br)cc2)N(c2ccccc2)C(=O)N1c1ccccc1 (stereo not given) | 75.4 | < 15 | 14.5 | 4030 |  |  | 
O=C1C(c2ccccc2)N(c2cccc(I)c2)C(=S)N1c1cccc(I)c1 (stereo not given) | 81.2 | < 15 | 17.4 | 692 |  | 461 | 
O=C1C(c2ccccc2)N(c2ccccc2)C(=O)N1c1ccccc1 (stereo not given) | 57.1 | < 10 | < 10 | 6300 |  |  | 
O=C1C(c2ccccc2)N(c2ccc(Cl)cc2)C(=S)N1c1ccc(Cl)cc1 (stereo not given) | 93.7 | < 10 | 11.4 | 2160 |  | 2100 | 

SMILES | Activity (Cannabinoid receptor 1 [1]) [%] | Activity [2] [%] | inhibition [3] [%] | Ki (Cannabinoid receptor 1 [4]) [nM] | Activity [5] | EC50 (Cannabinoid receptor 1 [6]) [nM] | Ki (Cannabinoid receptor 1 [7]) [nM]
O=C1NC(=O)N(c2ccc(Cl)cc2)C1c1ccc(Br)cc1 (stereo not given) | < 15 | < 10 |  |  |  |  | 
O=C1NC(=O)N(c2ccccc2)C1c1ccccc1 (stereo not given) | < 10 | < 10 |  |  |  |  | 
COc1ccc(N2C(=O)C(c3ccccc3)N(c3ccc(OC)cc3)C2=S)cc1 (stereo not given) | 65.6 | < 20 | < 10 | 7030 |  |  | 
O=C1C(c2ccccc2)N(c2ccc(Cl)cc2)C(=O)N1c1ccc(Cl)cc1 (stereo not given) | 101 | 21.6 | < 10 | 353 | Antagonist | 309 | 247
O=C1C(c2ccccc2)N(c2ccc(Br)cc2)C(=O)N1c1ccc(Br)cc1 (stereo not given) | 102 | 35.6 | < 10 | 243 | Antagonist | 195 | 311
O=C1C(c2ccccc2)N(c2ccc(Br)cc2)C(=S)N1c1ccc(Br)cc1 (stereo not given) | 100 | < 15 | < 10 | 1450 |  | 1620 | 
O=C1C(c2ccccc2)N(c2ccc(O)cc2)C(=S)N1c1ccc(O)cc1 (stereo not given) | < 20 | < 10 | 31.5 |  |  |  | 
CCCCCCCN1C(=O)C(c2ccccc2)N(c2ccccc2)C1=O (stereo not given) |  | < 10 |  |  |  |  | 
O=C1C(c2ccc(Cl)cc2)N(c2cccc(Cl)c2)C(=O)N1c1cccc(Cl)c1 (stereo not given) | 67.4 | 24.8 | < 10 | 3310 |  |  | 
O=C1NC(=O)N(c2ccc(Br)cc2)C1c1ccccc1 (stereo not given) | 25.2 | < 10 |  |  |  |  | 
CCCCCCC(C)(C)c1cc(O)c2c(c1)OC(C)(C)[C@@H]1CC=C(CO)C[C@@H]21 |  |  |  | 18.6 |  | 0.6 | 2.75
O=C1C(c2ccc(Br)cc2)N(c2ccc(Cl)cc2)C(=O)N1c1ccc(Cl)cc1 (stereo not given) | 79.1 | < 20 | 15.4 | 905 | Antagonist | 1230 | 1740
COc1ccc(N2C(=O)NC(=O)C2c2ccccc2)cc1 (stereo not given) | < 10 | < 10 |  |  |  |  | 
O=C1C(c2ccccc2)N(c2cccc(Cl)c2)C(=O)N1c1cccc(Cl)c1 (stereo not given) | 76 | 32.1 | < 10 | 2110 |  | 936 | 
O=C1C(c2ccccc2)N(c2ccccc2)C(=S)N1c1ccccc1 (stereo not given) | 61.7 | < 10 | 11.8 | > 8000 |  |  | 
CCCCCC(=O)N1C(=O)C(c2ccccc2)N(c2ccccc2)C1=O (stereo not given) | < 10 | < 10 |  |  |  |  | 
O=C1NC(=S)N(c2ccccc2)C1c1ccccc1 (stereo not given) | < 10 | < 10 |  |  |  |  | 
